From ChEMBL document CHEMBL1782042, “Efficient microwave-assisted synthesis and antitumor activity of novel 4,4'-methylenebis[2-(3-aryl-4,5-dihydro-1H-pyrazol-5-yl)phenols]” (Eur J Med Chem, 2011)

Tests used:
EKVX = experiment: Anticancer activity against human EKVX cells after 48 hrs by sulforhodamine B assay; format: functional
How it was run: (§1)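 NCI 60-cell-line in vitro screen, second stage: five concentration levels (100, 10, 1.0, 0.1 and 0.01 μM) with 48 h continuous drug exposure. Cell growth was estimated by sulforhodamine B protein staining. GI50 is the drug concentration that gives a 50% reduction in net protein increase relative to control cells over the incubation.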

NCI-H23 = experiment: Anticancer activity against human NCI-H23 cells after 48 hrs by sulforhodamine B assay; format: functional; conditions: NCI-H23, 48 h; how it was run: as §1
OVCAR-4 [1] = experiment: Anticancer activity against human OVCAR4 cells after 48 hrs by sulforhodamine B assay; format: functional; conditions: OVCAR-4, 48 h; how it was run: as §1
A549 = experiment: Anticancer activity against human A549 cells after 48 hrs by sulforhodamine B assay; format: functional; conditions: A549, 48 h; how it was run: as §1
T47D = experiment: Anticancer activity against human T47D cells after 48 hrs by sulforhodamine B assay; format: functional
How it was run: (§2)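 NCI 60-cell-line screen, second stage. Five concentration levels (100, 10, 1.0, 0.1 and 0.01 μM), 48 h continuous drug exposure. Cell growth was estimated by sulforhodamine B protein staining. GI50 is the concentration giving a 50% reduction in net protein increase relative to control cells over the drug incubation. Compounds entered this stage after an earlier single-dose screen.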

CCRF-CEM = experiment: Anticancer activity against human CCRF-CEM cells after 48 hrs by sulforhodamine B assay; format: functional; how it was run: as §1
OVCAR-5 = experiment: Anticancer activity against human OVCAR5 cells after 48 hrs by sulforhodamine B assay; format: functional; conditions: OVCAR-5, 48 h; how it was run: as §1
SK-MEL-28 = experiment: Anticancer activity against human SK-MEL-28 cells after 48 hrs by sulforhodamine B assay; format: functional; conditions: SK-MEL-28, 48 h; how it was run: as §1
OVCAR-4 [2] = experiment: Cytotoxicity against human OVCAR4 cells; format: cell-based
How it was run: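 NCI 60 human tumour cell line screen, second stage at five concentrations (100, 10, 1.0, 0.1 and 0.01 μM). Continuous drug exposure for 48 h, with cell growth estimated by sulforhodamine B protein staining. GI50 is the drug concentration giving a 50% reduction in net protein increase relative to control cells over the incubation.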

SNB-75 = experiment: Anticancer activity against human SNB75 cells after 48 hrs by sulforhodamine B assay; format: functional; conditions: SNB-75, 48 h; how it was run: as §2
CAKI-1 = experiment: Anticancer activity against human Caki1 cells after 48 hrs by sulforhodamine B assay; format: functional; conditions: CAKI-1, 48 h; how it was run: as §1

In the case of `Oc1ccc(Cc2ccc(O)c(C3CC(c4ccc(Cl)cc4)=NN3)c2)cc1C1CC(c2ccc(Cl)cc2)=NN1` (stereo unspecified), the GI50 (EKVX) was 2.77 µM, the GI50 (NCI-H23) was 3.3 µM and the GI50 (OVCAR-4 [1]) was 3.54 µM. The GI50 (A549) was 2.45 µM, the GI50 (T47D) was 3.79 µM and the GI50 (CCRF-CEM) was 1.94 µM. For the same compound, the GI50 (OVCAR-5) was 6.1 µM, the GI50 (SK-MEL-28) was 9.84 µM and the LC50 (OVCAR-4 [2]) was greater than 100 µM. It also gave a GI50 (SNB-75) of 4.26 µM and a GI50 (CAKI-1) of 2.67 µM.
